# Screening data as filed in PubChem.
# Hits are enriched below; roughly 2% of the tested compounds scored in any of these assays.
# E-selectin induc – E-selectin induction on HUVECs | HUVEC E-selectin immunofluorescence imaging; normalized: neutral wells 0, TNF-alpha wells 100 | AID 686992 | activation, % at 7.58 µM | P16581 | 260,000 compounds, 0.37% hits;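 active means mean E-selectin-positive cell signal at least 10% of the positive control, reached in at least 60% of replicates, without over 20% cell loss; inconclusive means no rule given, readout overlaps actives, possibly toxicity-flagged; inactive means the rest, including those meeting only one limit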
# Target sequence (P16581 whole entry, looked up): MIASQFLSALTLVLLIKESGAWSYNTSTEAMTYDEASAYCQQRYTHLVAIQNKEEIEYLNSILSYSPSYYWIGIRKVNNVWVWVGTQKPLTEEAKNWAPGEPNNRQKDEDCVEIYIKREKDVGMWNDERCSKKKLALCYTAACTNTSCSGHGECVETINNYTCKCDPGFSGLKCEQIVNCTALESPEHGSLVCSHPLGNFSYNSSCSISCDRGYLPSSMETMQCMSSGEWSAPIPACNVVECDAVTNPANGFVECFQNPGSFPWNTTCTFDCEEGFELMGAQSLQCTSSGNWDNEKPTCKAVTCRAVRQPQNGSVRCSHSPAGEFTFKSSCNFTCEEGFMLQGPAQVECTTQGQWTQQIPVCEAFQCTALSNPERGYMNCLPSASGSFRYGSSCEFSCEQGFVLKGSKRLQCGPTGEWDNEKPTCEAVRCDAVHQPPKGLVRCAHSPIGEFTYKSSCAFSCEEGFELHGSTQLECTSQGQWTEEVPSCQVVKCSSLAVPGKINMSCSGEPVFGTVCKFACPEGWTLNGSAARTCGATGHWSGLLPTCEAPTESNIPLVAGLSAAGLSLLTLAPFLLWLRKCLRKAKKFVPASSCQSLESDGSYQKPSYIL
#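 Test system: HUVEC; input: 3,000 HUVEC/well; measured by: immunofluorescence imaging; read-out: % PE-positive cells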
# DENV2 CPE – protects cells from dengue virus 2 cytopathic effect. 350,000 compounds, 1.7% hits. DENV2-infected cells, cytopathic effect rescue, plate reader. CPE inhibition, % at 9.99 µM; in the data active means CPE inhibition above about 20%, passing the limit was not always enough; inconclusive means no clear call, values can overlap the other calls; tested in BHK-21 cells;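 further: 0% = median of neutral control wells and 100% = median of positive control wells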
# Xi reactivation – X-chromosome reactivation activator | activation, % at 7.58 µM | XiGFP mouse fibroblasts, % GFP-positive cells imaging, 3 d; cells co-treated with 5-aza-dC sensitizer; scaled so ellipticine positive control = 100% | 360,000 compounds, 0.055% hits | AID 743238;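 active means mean normalized replicate activation at least 10% and every replicate at or above 10%; inconclusive means only one of the two criteria met; inactive means mean below 10% and not all replicates reach 10%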;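 further: 0% = median of on-plate neutral control wells and 100% = ellipticine 6 µM median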
#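 material = 68-5-11 XiGFP fibroblast line | medium = DMEM plus 5-aza-dC sensitizer | schedule = 3 days compound exposure | benchmarks = positive control ellipticine, 6 µM final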
# S100A4 MyoIIA – inhibitors of human S100A4 binding to myosin IIA peptide | S100A4/TAMRA-MyoIIA peptide fluorescence polarization | P26447 | 360,000 compounds, 0.14% hits | inhibition, % at 10.7 µM;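 active means mean inhibition of at least 70% across replicates, with every replicate also reaching that level; inconclusive means mean inhibition reaches 70% but some replicates fall short; inactive means mean inhibition below 70%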
#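 Assay system: human S100A4 monomer with TAMRA-labelled myosin IIA peptide / Buffer or medium: Calcium-containing HEPES buffer, pH 7.2 / Reagent: TAMRA-labelled myosin IIA heavy-chain peptide probe, 5 nM / Compound: one dose per compound / Timing: polarization read 5 min after assay mix addition, stable 5–60 min / Benchmarks: neutral control DMSO, positive control TFP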
# * = called active by the depositor; ? = inconclusive; / = no result shown.
SMILES,E-selectin induc,DENV2 CPE,Xi reactivation,S100A4 MyoIIA
C[C@H]1O[C@H](O[C@H]2[C@H](O[C@@H]3CC[C@@]4(C)C(CC[C@]5(C)C4CC=C4[C@@H]6CC(C)(C)CC[C@]6(C(=O)O[C@@H]6O[C@H](CO)[C@@H](O)[C@H](O)[C@H]6O)CC[C@]45C)C3(C)C)O[C@H](C(=O)O)[C@@H](O)[C@@H]2O)[C@@H](O)[C@@H](O)[C@@H]1O (stereo partly drawn),/,109*,/,-1
CC=Cc1ccc2n(c1=O)C[C@H]1[C@H](CO)[C@@H](C(=O)N3CCc4ccccc4C3)N(C(=O)C3CCC3)[C@@H]21 (mixture of isomers),0,62*,0,-5
COC(=O)c1ccc2nc(-c3ccc(C#N)cc3)c(Cc3cccc(F)c3)n2c1,0,41*,0,1
COc1ccc(N(CC(=O)NCCSCc2cccc(Cl)c2)S(C)(=O)=O)cc1Cl,0,0,0,3
CCNC(=O)[C@@H]1[C@@H](CO)[C@@H]2Cn3c(ccc(/C=C/c4ccccc4)c3=O)[C@H]1N2C(=O)C1CCC1,0,14,0,33
CC(C)Nc1nc(Nc2ccc(C(N)=O)cc2)c2sccc2n1,2,-3,0,1
Cc1ccc(S(=O)(=O)Nc2ccc3c(c2)C(=O)N([C@H](C)CO)C[C@H](C)[C@H](CN(C)C(=O)Nc2ccc(C(F)(F)F)cc2)OCCCC[C@H](C)O3)cc1,0,53*,0,1
CCOC(=O)C(=CNc1ccc(Cl)cn1)C(=O)OCC,1,67*,0,23
CCCCN(CCCNC(=O)C1CCN(C(=O)c2cc3sccc3n2C)CC1)Cc1ccccc1,/,-3,0,2
CCN(CC)S(=O)(=O)c1ccc(N2CCCCC2)c(NC(=O)C2CSC3(C)CCC(=O)N23)c1 (stereo not drawn),0,8,0,-4
Cc1c(C(=O)Nc2ccccc2)cnn1-c1ccccc1,0,-5,0,-5
CC(C)C[C@H](NC(=O)c1nc[nH]c1C(=O)N1CCC(C)CC1)C(=O)OC(C)(C)C,0,82*,0,4
CCCC(=O)Nc1ccc2c(c1)OC[C@@H](C)N(Cc1ccc(-c3ccccn3)cc1)C[C@H](C)[C@H](OC)CN(C)C2=O,0,-2,0,109*
N#C[C@H]1[C@H](c2ccccc2-c2ccccc2F)[C@@H](CO)N1C(=O)C1CC1,0,22*,0,2
CCCCn1c(N)c(N(CCOC)C(=O)c2cc(-c3ccco3)nc3ccccc23)c(=O)[nH]c1=O,0,5,0,-4
C[C@@H]1CN([C@@H](C)CO)C(=O)c2cc(NC(=O)C3CCCCC3)ccc2O[C@@H](C)CCCCO[C@@H]1CN(C)C,0,/,0,/
Cc1ccc(S(=O)(=O)Nc2ccc3c(c2)C(=O)N([C@H](C)CO)C[C@@H](C)[C@H](CN(C)S(=O)(=O)c2ccc(Cl)cc2)O3)cc1,-1,43*,-1,3
CC12CCCC(C(C#N)C(N)=O)(C1)NC(=O)C2C#N (stereo not drawn),0,-1,0,2
O=C(COC(=O)c1ccc(Cl)c(S(=O)(=O)N2CCCCCC2)c1)Nc1ccccc1,0,/,0,-3
COc1ccc(S(=O)(=O)N(C)C[C@@H]2Oc3c(NC(=O)CCCCCC(=O)Nc4ccccc4N)cccc3C(=O)N([C@H](C)CO)C[C@@H]2C)cc1,-1,36*,0,1
Cc1cccc(N2CCN(C(=O)CCCOc3ccccc3)CC2)c1C,0,/,/,/
CCCCCOc1ccc(C(=O)OCC(=O)Nc2cc(C)on2)cc1,0,14,1,-4
Cc1nc2cc(NC(=O)N3CCC(c4ccccc4)C3)ccc2n1C (stereo not drawn),/,0,/,-5
C[C@@H]1CCCCO[C@@H](CN(C)Cc2ccncc2)[C@@H](C)CN([C@H](C)CO)C(=O)c2cc(NS(=O)(=O)c3ccc(Cl)cc3)ccc2O1,0,5,0,0
COc1ccc([Si](C)(C)[C@@H]2[C@@H](CC(=O)N3Cc4ccccc4C[C@H]3CO)O[C@]3(C(=O)N(C)c4c(Br)cc(C)cc43)[C@H]2C)cc1,/,21*,/,1
SMILES,E-selectin induc,DENV2 CPE,Xi reactivation,S100A4 MyoIIA
c1cc(-c2ccc(N3CCOCC3)cc2)n2cnnc2c1,0,24*,0,-6
C[C@H](CO)N1C[C@H](C)[C@H](CN(C)C(=O)NC2CCCCC2)Oc2ccc(NC(=O)Cn3cnnn3)cc2C1=O,/,99*,0,7
C[C@H]1CN([C@@H](C)CO)C(=O)Cc2cc(NC(=O)CCCCCC(=O)Nc3ccccc3N)ccc2O[C@H]1CN(C)Cc1ccc(Oc2ccccc2)cc1,-6,?,-1,7
COCCNC(=O)C1CCC(CNS(=O)(=O)c2ccc(F)cc2)CC1 (stereo not drawn),0,34*,0,-1
C[C@@H]1CN([C@@H](C)CO)C(=O)c2cc(NC(=O)CCC(F)(F)F)ccc2O[C@@H]1CN(C)CC1CCCCC1,/,22*,-1,-1
Nc1ccn([C@@H]2O[C@H](C(=O)N3CCN(C(=O)C(F)(F)F)CC3)[C@@H](O)[C@H]2O)c(=O)n1,1,-8,0,17
C[C@H](CO)N1C[C@H](C)[C@@H](CN(C)Cc2cccc3c2OCCCO3)OCc2ccccc2-c2c(n(C)c3ccccc23)C1=O,/,/,0,/
CN1CCN(C(=O)C[C@@H]2CC[C@@H]3[C@H](COC[C@@H](O)CN3Cc3ccc4c(c3)OCO4)O2)CC1,0,100*,0,-1
COc1ccc(-n2nc([N+](=O)[O-])c(=NCc3ccc4c(c3)OCO4)n2O)cc1,/,32*,0,1
COc1cccc(-c2ccc([C@@H]3[C@@H](C#N)N(C(=O)Cc4ccccc4)[C@@H]3CO)cc2)c1,0,26*,0,1
C[C@H](CO)N1C[C@H](C)[C@H](CN(C)S(=O)(=O)c2ccc(F)cc2)OCCCC[C@H](C)Oc2ccc(NC(=O)Nc3cccc4ccccc34)cc2C1=O,1,-4,0,-23
C[C@@H]1CN([C@H](C)CO)C(=O)c2cccc(NC(=O)Nc3ccc4c(c3)OCO4)c2O[C@@H]1CN(C)C(=O)Nc1ccc(C(F)(F)F)cc1,60*,3,0,16
CCCC#Cc1ccc2c(c1)O[C@H](CN(C)C(C)=O)[C@H](C)CN([C@@H](C)CO)S2(=O)=O,123*,-4,-1,-4
C=CCc1ccc(OCCCNCc2ccccc2)c(OC)c1,/,43*,0,2
C[C@@H]1CCCCO[C@H](CN(C)C(=O)Nc2ccc(C(F)(F)F)cc2)[C@H](C)CN([C@@H](C)CO)C(=O)c2cc(NS(=O)(=O)c3ccc(F)cc3)ccc2O1,/,98*,0,-2
